Reference: ChEMBL document CHEMBL3808334, “Synthesis and in vitro evaluation of novel triazine analogues as anticancer agents and their interaction studies with bovine serum albumin” (Eur J Med Chem, 2016)

Columns and labels:
[1] = Growth inhibition of human HL-60(TB) cells incubated for 48 hrs by sulforhodamine B assay; type: functional; details: HL-60, 48 h
Outline: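 Five-concentration, 48 h SRB screen (10-fold or ½-log dilutions from a 400× DMSO concentrate; 24 h preincubation at 37 °C, 5% CO₂; time-zero plate; A515). GI50 was solved from (Ti−Tz)/(C−Tz)×100 = 50. TGI was taken where Ti = Tz, and LC50 from (Ti−Tz)/[…].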

NCI-H226 = experiment: Growth inhibition of human NCI-H226 cells incubated for 48 hrs by sulforhodamine B assay; type: functional; details: NCI-H226, 48 h
Outline: (§1)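 Cells were plated at 5,000–40,000 per well according to doubling time and preincubated 24 h at 37 °C in 5% CO2; time-zero plates were then TCA-fixed. Five concentrations (10-fold or ½-log dilutions, DMSO stock) were incubated 48 h. Cells were TCA-fixed, stained with 0.4% SRB and read at 515 nm. GI50 was taken where [(Ti−Tz)/(C−Tz)]×100 = 50.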

NCI-H460 = experiment: Growth inhibition of human NCI-H460 cells incubated for 48 hrs by sulforhodamine B assay; type: functional; details: NCI-H460, 48 h; outline: as §1
HT-29 [2] = experiment: Growth inhibition of human HT-29 cells incubated for 48 hrs by sulforhodamine B assay; type: functional; details: HT-29, 48 h; outline: as §1
[3] = Growth inhibition of human SF539 cells incubated for 48 hrs by sulforhodamine B assay; type: functional; details: SF-539, 48 h; outline: as §1
MCF7 = experiment: Growth inhibition of human MCF7 cells assessed as cell growth at 10^-8 M incubated for 48 hrs by sulforhodamine B assay; type: functional; details: MCF7, 48 h, read-out: Activity
[4] = Growth inhibition of human HCT116 cells assessed as cell growth at 10^-7 M incubated for 48 hrs by sulforhodamine B assay; type: functional; details: HCT-116, 48 h, read-out: Activity
Outline: (§2)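 Cells seeded at 5,000–40,000/well according to doubling time and preincubated 24 h at 37 °C, 5% CO2. Time-zero plates were TCA-fixed. DMSO concentrate was diluted in medium with 50 µg/ml gentamicin to give five concentrations (10-fold or ½ log steps), then exposed 48 h. Cells were TCA-fixed, stained with 0.4% SRB and read at 515 nm. Percent growth was taken against time-zero and control; GI50, TGI and LC50 derived.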

[5] = Growth inhibition of human HOP62 cells assessed as cell growth at 10^-4 M incubated for 48 hrs by sulforhodamine B assay; type: functional; details: HOP-62, 48 h, read-out: Activity
[6] = Growth inhibition of human SF268 cells assessed as cell growth at 10^-7 M incubated for 48 hrs by sulforhodamine B assay; type: functional; details: SF-268, 48 h, read-out: Activity
SK-MEL-28 = experiment: Growth inhibition of human SK-MEL-28 cells assessed as cell growth at 10^-7 M incubated for 48 hrs by sulforhodamine B assay; type: functional; details: SK-MEL-28, 48 h, read-out: Activity
SK-MEL-5 = experiment: Growth inhibition of human SK-MEL-5 cells assessed as cell growth at 10^-4 M incubated for 48 hrs by sulforhodamine B assay; type: functional; details: SK-MEL-5, 48 h, read-out: Activity
[7] = Growth inhibition of human UACC62 cells assessed as cell growth at 10^-4 M incubated for 48 hrs by sulforhodamine B assay; type: functional; details: UACC-62, 48 h, read-out: Activity
Malme-3M = experiment: Growth inhibition of human MALME-3M cells assessed as cell growth at 10 uM incubated for 48 hrs by sulforhodamine B assay; type: functional; details: read-out: Activity
SK-MEL-2 = experiment: Growth inhibition of human SK-MEL-2 cells assessed as cell growth at 10 uM incubated for 48 hrs by sulforhodamine B assay; type: functional; details: SK-MEL-2, 48 h, read-out: Activity
[8] = Growth inhibition of human Caki1 cells assessed as cell growth at 10 uM incubated for 48 hrs by sulforhodamine B assay; type: functional; details: CAKI-1, 48 h, read-out: Activity
Outline: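 Primary screen at one dose (10 µM) across 60 human cancer cell lines. Readout was growth percent relative to untreated control and time-zero.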

[9] = Growth inhibition of human TK10 cells assessed as cell growth at 10 uM incubated for 48 hrs by sulforhodamine B assay; type: functional; details: TK-10, 48 h, read-out: Activity
[10] = Growth inhibition of human HCC2998 cells assessed as cell growth at 10^-6 M incubated for 48 hrs by sulforhodamine B assay; type: functional; details: HCC 2998, 48 h, read-out: Activity; outline: as §2
HT-29 [11] = experiment: Growth inhibition of human HT-29 cells assessed as cell growth at 10^-8 M incubated for 48 hrs by sulforhodamine B assay; type: functional; details: HT-29, 48 h, read-out: Activity
[12] = Growth inhibition of human OVCAR5 cells assessed as cell growth at 10^-6 M incubated for 48 hrs by sulforhodamine B assay; type: functional; details: OVCAR-5, 48 h, read-out: Activity
SN12C = experiment: Growth inhibition of human SN12C cells assessed as cell growth at 10^-6 M incubated for 48 hrs by sulforhodamine B assay; type: functional; details: read-out: Activity
MDA-MB-231 = experiment: Growth inhibition of human MDA-MB-231 cells assessed as cell growth at 10^-6 M incubated for 48 hrs by sulforhodamine B assay; type: functional; details: MDA-MB-231, 48 h, read-out: Activity
Albumin = Albumin (Bos taurus, UniProt P02769); experiment: Binding affinity to bovine serum albumin assessed as binding constant in absorption spectra by Benesie-Hildebrand plot analysis; type: ADME; details: cattle, isolated protein
Sequence of Albumin (P02769 whole entry): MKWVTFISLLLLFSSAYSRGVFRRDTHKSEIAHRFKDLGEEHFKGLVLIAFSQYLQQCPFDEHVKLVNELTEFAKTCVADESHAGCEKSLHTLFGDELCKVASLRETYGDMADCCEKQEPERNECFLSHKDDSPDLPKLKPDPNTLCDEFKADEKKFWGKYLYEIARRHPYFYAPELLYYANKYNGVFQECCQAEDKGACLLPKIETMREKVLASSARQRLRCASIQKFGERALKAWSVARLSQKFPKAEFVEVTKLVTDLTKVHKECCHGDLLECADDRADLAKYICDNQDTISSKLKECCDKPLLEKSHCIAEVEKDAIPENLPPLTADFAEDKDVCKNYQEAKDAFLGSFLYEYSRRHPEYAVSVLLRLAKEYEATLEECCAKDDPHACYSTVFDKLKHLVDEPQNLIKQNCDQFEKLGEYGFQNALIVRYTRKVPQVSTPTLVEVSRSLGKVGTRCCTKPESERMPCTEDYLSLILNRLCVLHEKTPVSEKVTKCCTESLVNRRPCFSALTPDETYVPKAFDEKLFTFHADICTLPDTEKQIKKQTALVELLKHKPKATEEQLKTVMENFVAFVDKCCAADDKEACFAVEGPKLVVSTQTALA
Outline: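 BSA, 10 µM, in 0.1 M phosphate buffer pH 7.4, titrated with compound (0–20 µM per the figure; diluted from 10⁻³ mol L⁻¹ DMSO stocks). Run at 300 K in a 1 cm quartz cell. UV spectra taken 200–800 nm after 5 min equilibration; fluorescence excited at 280 nm, emission 351 nm, slit 10 nm. K is the intercept/slope ratio of a linear fit of 1/(A₀−A) or 1/(F₀−F) vs 1/[compound].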

U-251 = experiment: Growth inhibition of human U251 cells assessed as cell growth at 10 uM incubated for 48 hrs by sulforhodamine B assay; type: functional; details: U-251, 48 h, read-out: Activity
[13] = read-out: LC50 (the source's name)
[14] = read-out: pLC50 (the source's name) (converted)

In the case of `Fc1ccc(-c2nc(Nc3ccc(-c4nc5ccccc5[nH]4)cc3)nc(N3CCOCC3)n2)cc1`, the GI50 ([1]; read-out: GI50) is reported as 1.94 µM, the LC50 ([1]; read-out: LC50) is reported as > 100 µM and the TGI ([1]; read-out: TGI) is reported as 5.67 µM. The GI50 ([1]; read-out: pGI50 (converted)) was 1.95 µM, the LC50 ([1]; read-out: pLC50 (converted)) was > 100 µM and the TGI ([1]; read-out: pTGI (converted)) was 5.62 µM. For the same compound, the GI50 (NCI-H226; read-out: GI50) was 3.32 µM, the CC50 (NCI-H226; [13]) was > 100 µM and the TGI (NCI-H226; read-out: TGI) was 8.6 µM. The GI50 (NCI-H226; read-out: pGI50 (converted)) was 3.31 µM, the CC50 (NCI-H226; [14]) was > 100 µM and the TGI (NCI-H226; read-out: pTGI (converted)) was 8.51 µM. For the same compound, the GI50 (NCI-H460; read-out: GI50) was 2.48 µM, the CC50 (NCI-H460; [13]) was > 100 µM and the TGI (NCI-H460; read-out: TGI) was 6.51 µM. The GI50 (NCI-H460; read-out: pGI50 (converted)) was 2.45 µM, the CC50 (NCI-H460; [14]) was > 100 µM and the TGI (NCI-H460; read-out: pTGI (converted)) was 6.46 µM. For the same compound, the GI50 (HT-29 [2]; read-out: GI50) was 2.23 µM, the CC50 (HT-29 [2]; [13]) was > 100 µM and the TGI (HT-29 [2]; read-out: TGI) was 5.39 µM. For the same compound, the GI50 (HT-29 [2]; read-out: pGI50 (converted)) was 2.24 µM, the CC50 (HT-29 [2]; [14]) was > 100 µM and the TGI (HT-29 [2]; read-out: pTGI (converted)) was 5.37 µM. The GI50 ([3]; read-out: GI50) was 1.63 µM, the CC50 [3, 13] was 8.47 µM and the TGI ([3]; read-out: TGI) was 3.72 µM. The GI50 ([3]; read-out: pGI50 (converted)) was 1.62 µM, the CC50 [3, 14] was 8.51 µM and the TGI ([3]; read-out: pTGI (converted)) was 3.72 µM. It also gave a growth at 0.01 µM (MCF7) of 94%, a growth at 0.1 µM [4] of 94% and a growth at 100 µM [5] of -33%. For the same compound, the growth at 0.1 µM [6] was 96%, the growth at 0.1 µM (SK-MEL-28) was 91% and the growth at 100 µM (SK-MEL-5) was -90%. For the same compound, the growth at 100 µM [7] was -45%, the growth at 10 µM (Malme-3M) was -65.7% and the growth at 10 µM (SK-MEL-2) was -19.2%. For the same compound, the growth at 10 µM [8] was -56.6%, the growth at 10 µM [9] was 43.9% and the growth at 1 µM [10] was 94%. For the same compound, the growth at 0.01 µM (HT-29 [11]) was 100%, the growth at 1 µM [12] was 92% and the growth at 1 µM (SN12C) was 89%. The growth at 1 µM (MDA-MB-231) was 73%, the K (Albumin) was 1 ×10⁵ /M and the growth at 10 µM (U-251) was 6.38%.
With `c1ccc2[nH]c(-c3ccc(Nc4nc(N5CCCCC5)nc(N5CCOCC5)n4)cc3)nc2c1` the GI50 ([1]; read-out: GI50) was 2.42 µM, the LC50 ([1]; read-out: LC50) was > 100 µM and the TGI ([1]; read-out: TGI) was 5.8 µM. For the same compound, the GI50 ([1]; read-out: pGI50 (converted)) was 2.4 µM, the LC50 ([1]; read-out: pLC50 (converted)) was > 100 µM and the TGI ([1]; read-out: pTGI (converted)) was 5.75 µM. The GI50 (NCI-H226; read-out: GI50) was 3.2 µM, the CC50 (NCI-H226; [13]) was > 100 µM and the TGI (NCI-H226; read-out: TGI) was 17.7 µM. For the same compound, the GI50 (NCI-H226; read-out: pGI50 (converted)) was 3.16 µM, the CC50 (NCI-H226; [14]) was > 100 µM and the TGI (NCI-H226; read-out: pTGI (converted)) was 17.8 µM. For the same compound, the GI50 (NCI-H460; read-out: GI50) was 2.44 µM, the CC50 (NCI-H460; [13]) was > 100 µM and the TGI (NCI-H460; read-out: TGI) was 6.18 µM. The GI50 (NCI-H460; read-out: pGI50 (converted)) was 2.45 µM, the CC50 (NCI-H460; [14]) was > 100 µM and the TGI (NCI-H460; read-out: pTGI (converted)) was 6.17 µM. The GI50 (HT-29 [2]; read-out: GI50) was 2.44 µM, the CC50 (HT-29 [2]; [13]) was > 100 µM and the TGI (HT-29 [2]; read-out: TGI) was 5.56 µM. For the same compound, the GI50 (HT-29 [2]; read-out: pGI50 (converted)) was 2.45 µM, the CC50 (HT-29 [2]; [14]) was > 100 µM and the TGI (HT-29 [2]; read-out: pTGI (converted)) was 5.62 µM. The GI50 ([3]; read-out: GI50) was 2.14 µM, the CC50 [3, 13] was 28.5 µM and the TGI ([3]; read-out: TGI) was 5.75 µM. For the same compound, the GI50 ([3]; read-out: pGI50 (converted)) was 2.14 µM, the CC50 [3, 14] was 28.2 µM and the TGI ([3]; read-out: pTGI (converted)) was 5.75 µM. The growth at 0.01 µM (MCF7) was 95%, the growth at 0.1 µM [4] was 94% and the growth at 100 µM [5] was -55%. For the same compound, the growth at 0.1 µM [6] was 98%, the growth at 0.1 µM (SK-MEL-28) was 100% and the growth at 100 µM (SK-MEL-5) was -95%. It also gave a growth at 100 µM [7] of -38%, a growth at 10 µM (Malme-3M) of -50.2% and a growth at 10 µM (SK-MEL-2) of -20.6%. For the same compound, the growth at 10 µM [8] was -46.9%, the growth at 10 µM [9] was 58.8% and the growth at 1 µM [10] was 105%. The growth at 0.01 µM (HT-29 [11]) was 105%, the growth at 1 µM [12] was 103% and the growth at 1 µM (SN12C) was 100%. The growth at 1 µM (MDA-MB-231) was 92%, the K (Albumin) was 9.7 ×10⁴ /M and the growth at 10 µM (U-251) was 8.02%.
